Source: ChEMBL document CHEMBL1134346, “Labeling and evaluation of N-[11C]methylated quinoline-2-carboxamides as potential radioligands for visualization of peripheral benzodiazepine receptors” (J Med Chem, 2001)

Experiments:
Rattus norvegicus [1] = species on record: Rattus norvegicus; experiment: Tissue (adrenal gland) concentration of radioactivity at 30 min post-injection into Albino male CD rats with vehicle.; assay type: ADME, organism-based; conditions: in vivo, 0.5 h
How it was run: (§1)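 Separate groups of five rats received tail-vein PK 11195 (1.4-1.6 mg; 5 mg/kg) in 30 µL DMSO:EtOH 1:1, or vehicle alone, immediately before iv radioligand (90-170 µCi in saline, 0.9-1 Ci/µmol). Rats were decapitated at 30 min and tissues gamma-counted; values are %I.D./g.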

Rattus norvegicus [2] = species on record: Rattus norvegicus; experiment: Tissue (liver) distribution in Albino male CD rats after 60 minutes expressed as percent of injected dose per gram of organ.; assay type: ADME, organism-based; conditions: in vivo, 1 h
How it was run: (§2)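 Male albino CD rats (225-250 g) received the 11C-labelled radioligand in saline by tail-vein injection. Three rats per time point were decapitated under light ether anaesthesia at 5, 15, 30, 60 or 90 min. Blood was collected heparinized and plasma separated by centrifugation. The pituitary was dissected from the brain. Lung, liver (three-lobe pieces) and right deltoid muscle were sampled, washed in cold saline, gamma-counted and weighed. Results are %I.D./g.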

Rattus norvegicus [3] = species on record: Rattus norvegicus; experiment: Tissue (pituitary) distribution in Albino male CD rats after 60 minutes expressed as percent of injected dose per gram of organ.; assay type: ADME, organism-based, Pituitary gland; conditions: in vivo, 1 h; how it was run: as §2
[4] = target: Translocator protein (Rattus norvegicus) (UniProt P16257); experiment: Tissue (cortex) concentration of radioactivity at 30 min post-injection into Albino male CD rats after pretreatment with cold PK 11195.; assay type: functional; how it was run: as §1
Chain of Translocator protein (Rattus norvegicus) (P16257 whole entry, looked up): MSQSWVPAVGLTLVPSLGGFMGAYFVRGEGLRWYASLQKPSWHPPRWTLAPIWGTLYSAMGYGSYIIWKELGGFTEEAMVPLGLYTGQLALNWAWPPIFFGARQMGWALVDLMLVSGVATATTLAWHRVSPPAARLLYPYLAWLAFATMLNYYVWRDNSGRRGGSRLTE

Rattus norvegicus [5] = species on record: Rattus norvegicus; experiment: Tissue (blood) distribution in Albino male CD rats after 90 minutes expressed as percent of injected dose per gram of organ.; assay type: ADME, organism-based; conditions: in vivo, 1.5 h
How it was run: (§3)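 Radioligand given in saline into tail vein of male albino CD rats (225-250 g); 100-200 µCi per animal, 1-2 Ci/µmol at injection depending on radioligand. Three rats per time point were decapitated under light ether anaesthesia. Blood, plasma, brain regions and washed organs were weighed and gamma-counted. Uptake is %I.D./g tissue, mean ± SD.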

[6] = target: Translocator protein (Rattus norvegicus) (UniProt P16257); experiment: Tissue (lung) concentration of radioactivity at 30 min post-injection into Albino male CD rats after pretreatment with cold PK 11195.; assay type: functional
How it was run: (§4)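 Blocking study in male albino CD rats, five per group. Immediately before the 11C radioligand (in saline, i.v. tail vein), rats received 30 µL tail-vein PK 11195 (5 mg/kg; 1.4-1.6 mg) in DMSO:EtOH 1:1, or vehicle. Rats were decapitated at 30 min. Tissues were dissected, washed, gamma-counted and weighed as in the biodistribution study. Results are %I.D./g.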

Rattus norvegicus [7] = species on record: Rattus norvegicus; experiment: Tissue (heart) concentration of radioactivity at 30 min post-injection into Albino male CD rats with vehicle.; assay type: ADME, organism-based; conditions: in vivo, 0.5 h; how it was run: as §1
Rattus norvegicus [8] = species on record: Rattus norvegicus; experiment: Tissue (adrenal gland) distribution in Albino male CD rats after 30 minutes expressed as percent of injected dose per gram of organ.; assay type: ADME, organism-based; conditions: in vivo, 0.5 h; how it was run: as §3
Rattus norvegicus [9] = species on record: Rattus norvegicus; experiment: Tissue (testicle) distribution in Albino male CD rats after 30 minutes expressed as percent of injected dose per gram of organ.; assay type: ADME, organism-based; conditions: in vivo, 0.5 h; how it was run: as §2
Rattus norvegicus [10] = species on record: Rattus norvegicus; experiment: Tissue (lung) distribution in Albino male CD rats after 60 minutes expressed as percent of injected dose per gram of organ.; assay type: ADME, organism-based; conditions: in vivo, 1 h; how it was run: as §2
Rattus norvegicus [11] = species on record: Rattus norvegicus; experiment: Tissue (liver) distribution in Albino male CD rats after 30 minutes expressed as percent of injected dose per gram of organ.; assay type: ADME, organism-based; conditions: in vivo, 0.5 h; how it was run: as §2
Rattus norvegicus [12] = species on record: Rattus norvegicus; experiment: Tissue (cortex) distribution in Albino male CD rats after 90 minutes expressed as percent of injected dose per gram of organ.; assay type: ADME, organism-based; conditions: in vivo, 1.5 h; how it was run: as §3
Rattus norvegicus [13] = species on record: Rattus norvegicus; experiment: Tissue (lung) concentration of radioactivity at 30 min post-injection into Albino male CD rats with vehicle.; assay type: ADME, organism-based; conditions: in vivo, 0.5 h; how it was run: as §4
Rattus norvegicus [14] = species on record: Rattus norvegicus; experiment: Tissue (cerebellum) distribution in Albino male CD rats after 5 minutes expressed as percent of injected dose per gram of organ.; assay type: ADME, organism-based; conditions: in vivo; how it was run: as §3
Rattus norvegicus [15] = species on record: Rattus norvegicus; experiment: Tissue (testicle) distribution in Albino male CD rats after 90 minutes expressed as percent of injected dose per gram of organ.; assay type: ADME, organism-based; conditions: in vivo, 1.5 h
Rattus norvegicus [16] = species on record: Rattus norvegicus; experiment: Tissue (kidney) distribution in Albino male CD rats after 60 minutes expressed as percent of injected dose per gram of organ.; assay type: ADME, organism-based; conditions: in vivo, 1 h; how it was run: as §3
Rattus norvegicus [17] = species on record: Rattus norvegicus; experiment: Tissue (intestine) distribution in Albino male CD rats after 90 minutes expressed as percent of injected dose per gram of organ.; assay type: ADME, organism-based; conditions: in vivo, 1.5 h; how it was run: as §3
[18] = target: Translocator protein (Rattus norvegicus) (UniProt P16257); experiment: Tissue (muscle) concentration of radioactivity at 30 min post-injection into Albino male CD rats after pretreatment with cold PK 11195.; assay type: functional; how it was run: as §4
Rattus norvegicus [19] = species on record: Rattus norvegicus; experiment: Tissue (intestine) distribution in Albino male CD rats after 5 minutes expressed as percent of injected dose per gram of organ.; assay type: ADME, organism-based; conditions: in vivo; how it was run: as §3
Rattus norvegicus [20] = species on record: Rattus norvegicus; experiment: Tissue (liver) concentration of radioactivity at 30 min post-injection into Albino male CD rats with vehicle.; assay type: ADME, organism-based; conditions: in vivo, 0.5 h; how it was run: as §1
Rattus norvegicus [21] = species on record: Rattus norvegicus; experiment: Tissue (cerebellum) distribution in Albino male CD rats after 60 minutes expressed as percent of injected dose per gram of organ.; assay type: ADME, organism-based; conditions: in vivo, 1 h; how it was run: as §3
Rattus norvegicus [22] = species on record: Rattus norvegicus; experiment: Tissue (kidney) concentration of radioactivity at 30 min post-injection into Albino male CD rats with vehicle.; assay type: ADME, organism-based; conditions: in vivo, 0.5 h; how it was run: as §1
Rattus norvegicus [23] = species on record: Rattus norvegicus; experiment: Tissue (intestine) distribution in Albino male CD rats after 15 minutes expressed as percent of injected dose per gram of organ.; assay type: ADME, organism-based; conditions: in vivo, 0.25 h; how it was run: as §3
Rattus norvegicus [24] = species on record: Rattus norvegicus; experiment: Tissue (blood) distribution in Albino male CD rats after 30 minutes expressed as percent of injected dose per gram of organ.; assay type: ADME, organism-based; conditions: in vivo, 0.5 h; how it was run: as §3
Rattus norvegicus [25] = species on record: Rattus norvegicus; experiment: Tissue (testicle) distribution in Albino male CD rats after 5 minutes expressed as percent of injected dose per gram of organ.; assay type: ADME, organism-based; conditions: in vivo; how it was run: as §2
[26] = target: Translocator protein (Rattus norvegicus) (UniProt P16257); experiment: Tissue (liver) concentration of radioactivity at 30 min post-injection into Albino male CD rats after pretreatment with cold PK 11195.; assay type: functional, tissue-based; how it was run: as §1
Rattus norvegicus [27] = species on record: Rattus norvegicus; experiment: Tissue (spleen) concentration of radioactivity at 30 min post-injection into Albino male CD rats with vehicle.; assay type: ADME, organism-based; conditions: in vivo, 0.5 h; how it was run: as §4
Rattus norvegicus [28] = species on record: Rattus norvegicus; experiment: Tissue (cerebellum) distribution in Albino male CD rats after 15 minutes expressed as percent of injected dose per gram of organ.; assay type: ADME, organism-based; conditions: in vivo, 0.25 h; how it was run: as §3
Rattus norvegicus [29] = species on record: Rattus norvegicus; experiment: Tissue (pituitary) distribution in Albino male CD rats after 15 minutes expressed as percent of injected dose per gram of organ.; assay type: ADME, organism-based, Pituitary gland; conditions: in vivo, 0.25 h; how it was run: as §2
Rattus norvegicus [30] = species on record: Rattus norvegicus; experiment: Tissue (adrenal gland) distribution in Albino male CD rats after 90 minutes expressed as percent of injected dose per gram of organ.; assay type: ADME, organism-based; conditions: in vivo, 1.5 h; how it was run: as §3
Rattus norvegicus [31] = species on record: Rattus norvegicus; experiment: Tissue (intestine) distribution in Albino male CD rats after 30 minutes expressed as percent of injected dose per gram of organ.; assay type: ADME, organism-based; conditions: in vivo, 0.5 h; how it was run: as §3
Rattus norvegicus [32] = species on record: Rattus norvegicus; experiment: Tissue (spleen) distribution in Albino male CD rats after 60 minutes expressed as percent of injected dose per gram of organ.; assay type: ADME, organism-based; conditions: in vivo, 1 h
Rattus norvegicus [33] = species on record: Rattus norvegicus; experiment: Tissue (cortex) distribution in Albino male CD rats after 5 minutes expressed as percent of injected dose per gram of organ.; assay type: ADME, organism-based; conditions: in vivo; how it was run: as §3
Rattus norvegicus [34] = species on record: Rattus norvegicus; experiment: Tissue (heart) distribution in Albino male CD rats after 15 minutes expressed as percent of injected dose per gram of organ.; assay type: ADME, organism-based; conditions: in vivo, 0.25 h; how it was run: as §3
Rattus norvegicus [35] = species on record: Rattus norvegicus; experiment: Tissue (adrenal gland) distribution in Albino male CD rats after 15 minutes expressed as percent of injected dose per gram of organ.; assay type: ADME, organism-based; conditions: in vivo, 0.25 h; how it was run: as §3
Rattus norvegicus [36] = species on record: Rattus norvegicus; experiment: Tissue (heart) distribution in Albino male CD rats after 5 minutes expressed as percent of injected dose per gram of organ.; assay type: ADME, organism-based; conditions: in vivo; how it was run: as §3
Rattus norvegicus [37] = species on record: Rattus norvegicus; experiment: Tissue (cortex) concentration of radioactivity at 30 min post-injection into Albino male CD rats with vehicle.; assay type: ADME, organism-based; conditions: in vivo, 0.5 h; how it was run: as §1
Rattus norvegicus [38] = species on record: Rattus norvegicus; experiment: Tissue (liver) distribution in Albino male CD rats after 15 minutes expressed as percent of injected dose per gram of organ.; assay type: ADME, organism-based; conditions: in vivo, 0.25 h; how it was run: as §3
Rattus norvegicus [39] = species on record: Rattus norvegicus; experiment: Tissue (liver) distribution in Albino male CD rats after 5 minutes expressed as percent of injected dose per gram of organ.; assay type: ADME, organism-based; conditions: in vivo; how it was run: as §2
Rattus norvegicus [40] = species on record: Rattus norvegicus; experiment: Tissue (intestine) distribution in Albino male CD rats after 60 minutes expressed as percent of injected dose per gram of organ.; assay type: ADME, organism-based; conditions: in vivo, 1 h; how it was run: as §3

I.D./g (Rattus norvegicus [1]): 1.79%
I.D./g (Rattus norvegicus [2]): 0.45%
I.D./g (Rattus norvegicus [3]): 0.14%
I.D./g [4]: < 0.02%
I.D./g (Rattus norvegicus [5]): 0.05%
I.D./g [6]: < 0.12%
I.D./g (Rattus norvegicus [7]): 0.35%
I.D./g (Rattus norvegicus [8]): 2.78%
I.D./g (Rattus norvegicus [9]): 0.09%
I.D./g (Rattus norvegicus [10]): 1.77%
I.D./g (Rattus norvegicus [11]): 0.55%
I.D./g (Rattus norvegicus [12]): 0.06%
I.D./g (Rattus norvegicus [13]): 0.56%
I.D./g (Rattus norvegicus [14]): 0.1%
I.D./g (Rattus norvegicus [15]): 0.08%
I.D./g (Rattus norvegicus [16]): 0.51%
I.D./g (Rattus norvegicus [17]): 0.24%
I.D./g [18]: < 0.03%
I.D./g (Rattus norvegicus [19]): 0.18%
I.D./g (Rattus norvegicus [20]): 0.35%
I.D./g (Rattus norvegicus [21]): 0.07%
I.D./g (Rattus norvegicus [22]): 0.35%
I.D./g (Rattus norvegicus [23]): 0.37%
I.D./g (Rattus norvegicus [24]): 0.11%
I.D./g (Rattus norvegicus [25]): 0.04%
I.D./g [26]: < 0.45%
I.D./g (Rattus norvegicus [27]): 0.28%
I.D./g (Rattus norvegicus [28]): 0.11%
I.D./g (Rattus norvegicus [29]): 0.27%
I.D./g (Rattus norvegicus [30]): 2.22%
I.D./g (Rattus norvegicus [31]): 0.31%
I.D./g (Rattus norvegicus [32]): 0.65%
I.D./g (Rattus norvegicus [33]): 0.1%
I.D./g (Rattus norvegicus [34]): 0.86%
I.D./g (Rattus norvegicus [35]): 2.53%
I.D./g (Rattus norvegicus [36]): 0.68%
I.D./g (Rattus norvegicus [37]): 0.05%
I.D./g (Rattus norvegicus [38]): 0.69%
I.D./g (Rattus norvegicus [39]): 0.41%
I.D./g (Rattus norvegicus [40]): 0.25%
Compound: CCC(C)N(C)C(=O)c1nc2ccccc2c(-c2ccccc2F)c1C (stereo not given)
